In brackets after ≈: the same amount, converted by molar mass.
Tests used:
[1] = The compound was incubated with human stools and tested for determining the stability towards 7 dehydroxylation; assay type: ADME
cholylglycine hydrolase = test: The compound was incubated with cholylglycine hydrolase and tested for determining the stability towards C-24 Deamination; assay type: ADME; details: cholylglycine hydrolase
Rattus norvegicus [2] = test: Alkaline phosphatase in Bile Fistula rats after iv coinfusion of TCDCA and compound.; assay type: ADME, organism-based; details: in vivo
In short: (§1)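 Bile fistula Sprague-Dawley rats (200-250 g). TCDCA and test bile acid given as sodium salts, coinfused via jugular vein, each at 8 μmol/min/kg for 1 h. Bile collected at 30-min intervals for 3 h. Calcium, ALP and LDH in bile measured enzymatically; bile acid composition by HPLC (65% methanol, 15 mM ammonium acetate, pH 5.4). Mean ± SD.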

Rattus norvegicus [3] = test: Maximum biliary secretion rate of TCDCA after iv confusion in Bile fistula rats.; assay type: ADME, organism-based; details: in vivo
[4] = (§2) The compound was incubated with human stools and tested for determining the stability towards 7-dehydroxylation; assay type: ADME, organism-based
In short: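 Homogenised fresh human stool (500 mg) in 5 mL chopped meat-glucose medium with bile acid at 0.05 mM final, incubated at 37 °C; stopped with 30% KOH at 0, 4, 8, 16, 20, 24 and 72 h. Supernatant extracted on C-18 solid phase, analysed by TLC and HPLC (aqueous methanol 75%, 15 mM ammonium acetate, apparent pH 5.4).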

Rattus norvegicus [5] = test: Bile flow in Bile Fistula rats after iv coinfusion of TCDCA and compound.; assay type: ADME, organism-based; details: in vivo; in short: as §1
[6] = Critical Micellar concentration of the compound. was determined; assay type: ADME
In short: (§3)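 Measured in water from surface tension, using the maximum bubble-pressure method.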

Rattus norvegicus [7] = test: Secretion of cholesterol in Bile Fistula rats after the iv administration of compound, expressed as the residual secretion rate; assay type: ADME, organism-based; details: in vivo
In short: (§4)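 Male Sprague-Dawley rats (300-330 g), urethane-anesthetized, bile duct cannulated. After 1 h baseline, sodium salt infused via femoral vein at 10 μmol/min/kg for 1 h; bile collected at 15-min intervals for 3 h. Flow measured gravimetrically; bile acids, cholesterol and phospholipid measured enzymatically. Smax and Tmax read from secretion-time plots; Rs is the rate at hour 3. Mean ± SD, n=6.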

Rattus norvegicus [8] = test: Lactate dehydrogenase in Bile Fistula rats after iv coinfusion of TCDCA and compound.; assay type: ADME, organism-based; details: in vivo; in short: as §1
Rattus norvegicus [9] = test: Secretion of Bile in Bile Fistula rats after the iv administration of compound, expressed as the maximum secretion rate; assay type: ADME, organism-based; details: in vivo; in short: as §4
Rattus norvegicus [10] = test: Secretion of cholesterol in Bile Fistula rats after the iv administration of compound, expressed as the maximum secretion rate i; assay type: ADME, organism-based; details: in vivo; in short: as §4
[11] = (§5) Partition coefficient (logP); assay type: physicochemical; details: octanol/water
Rattus norvegicus [12] = test: Secretion of Bile in Bile Fistula rats after the iv administration of compound, expressed as the residual secretion rate; assay type: ADME, organism-based; details: in vivo
In short: (§6)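 Anaesthetised (ethyl carbamate) male Sprague-Dawley rats, 300-330 g, bile duct cannulated; after 1 h baseline, bile acid sodium salts infused via femoral vein at 10 μmol/min/kg for 1 h. Bile collected 3 h at 15 min intervals; flow gravimetric; BA, cholesterol, phospholipid by enzymatic assays. Smax, Tmax from secretion-vs-time plots; Rs = rate at third hour. n=6, mean ± SD.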

[13] = Water solubility was determined; assay type: ADME; details: read-out: WS
In short: (§7)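 Protonated form; measured on saturated solutions at pH 1.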

Rattus norvegicus [14] = test: Calcium output in Bile Fistula rats after iv coinfusion of TCDCA and compound.; assay type: ADME, organism-based; details: in vivo; in short: as §1
Rattus norvegicus [15] = test: Secretion of Bile acids in Bile Fistula rats after the iv administration of compound, expressed as the residual secretion rate; assay type: ADME, organism-based; details: in vivo; in short: as §4
[16] = Relative lipophilicity was determined; assay type: physicochemical; details: C-18 reverse phase HPLC
In short: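 C-18 reverse-phase HPLC run isocratically at 0.9 mL/min. Mobile phase 65% (v/v) aqueous methanol with 2 mM ammonium acetate, pH 7, so that all bile acids are fully ionized.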

Rattus norvegicus [17] = test: Secretion of Bile acids in Bile Fistula rats after the iv administration of compound, expressed as the maximum secretion rate; assay type: ADME, organism-based; details: in vivo; in short: as §6
[18] = Critical micellar pH was determined
In short: (§8)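 20 mL of 50 mM bile salt solution titrated with 0.1 M HCl. CMpH is taken as the pH at which precipitate of the protonated form is first seen by turbidity at 500 nm. Confirmed by back-titration with 0.1 M NaOH until the suspension clears.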

Rattus norvegicus [19] = test: Secretion of phospholipid in Bile Fistula rats after the iv administration of compound, expressed as the residual secretion rate; assay type: ADME, organism-based; details: in vivo; in short: as §6
Rattus norvegicus [20] = test: Secretion of phospholipid in Bile Fistula rats after the iv administration of compound, expressed as the maximum secretion rate; assay type: ADME, organism-based; details: in vivo; in short: as §6
Rattus norvegicus [21] = test: Maximum biliary secretion rate of bile acids after iv confusion in Bile fistula rats.; assay type: ADME, organism-based; details: in vivo
[22] = as §2; assay type: ADME, organism-based; remark: listed apart in the source
In short: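 Homogenized fresh human stool (500 mg) in 5 mL chopped meat-glucose medium; bile acid added at 0.05 mM final; 37 °C. Sampled at 0–72 h and stopped with 30% KOH. Bile acids recovered by C-18 solid-phase extraction, then analyzed by TLC and by HPLC with 75% methanol/15 mM ammonium acetate, pH 5.4.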

Rattus norvegicus [23] = test: Secretion of Bile acids in Bile Fistula rats after the iv administration of compound, expressed as the maximum secretion rate i; assay type: ADME, organism-based; details: in vivo; in short: as §4
Rattus norvegicus [24] = test: Secretion of Bile in Bile Fistula rats after the iv administration of compound, expressed as the residual secretion rate i; assay type: ADME, organism-based; details: in vivo; in short: as §4
[25] = Acidity constant was determined; assay type: ADME
Rattus norvegicus [26] = test: Secretion of phospholipid in Bile Fistula rats after the iv administration of compound, expressed as the residual secretion rate i; assay type: ADME, organism-based; details: in vivo; in short: as §4
[27] = Critical Micellar concentration was determined; assay type: ADME; in short: as §3
Rattus norvegicus [28] = test: Maximum biliary secretion rate of bile acids after iv coinfusion in Bile fistula rats.; assay type: ADME, organism-based; details: in vivo; in short: as §1
Rattus norvegicus [29] = test: Secretion of phospholipid in Bile Fistula rats after the iv administration of compound, expressed as the maximum secretion rate i; assay type: ADME, organism-based; details: in vivo; in short: as §4
Rattus norvegicus [30] = test: Maximum biliary secretion rate of TCDCA after iv coinfusion in Bile fistula rats.; assay type: ADME, organism-based; details: in vivo; in short: as §1
[31] = as §5; assay type: physicochemical; details: octanol/water; remark: listed apart in the source
In short: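 Octanol/water partition coefficient of the protonated species, calculated rather than measured.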

[32] = Water solubility of the compound. was determined; assay type: ADME; details: read-out: S; in short: as §7
[33] = Critical micellar pH of the compound. was determined; in short: as §8
[34] = Acidity constant of the compound. was determined; assay type: ADME

| Structure (SMILES) | half-life (cholylglycine hydrolase) [h] | [ALP]max (Rattus norvegicus [2]) [IU/L] | Smax (Rattus norvegicus [5]) [mL/h/kg] | CMC [6] [mM] | Rs (Rattus norvegicus [7]) [nM/min/kg] | [LDH]max (Rattus norvegicus [8]) [UI l-1] | Smax (Rattus norvegicus [9]) [mL/h/kg] | Smax (Rattus norvegicus [10]) [nM/min/kg] | solubility [13] [µM] | Smax (Rattus norvegicus [14]) | Rs (Rattus norvegicus [15]) | rK [16] | CMpH [18] | half-life [22] [h] | Smax (Rattus norvegicus [23]) [µM/min/kg] | Rs (Rattus norvegicus [24]) [mL/h/kg] | pKa [25] | Rs (Rattus norvegicus [26]) [µM/min/kg] | CMC [27] [mM] | logP [31] | further results |
| --- | --- | --- | --- | --- | --- | --- | --- | --- | --- | --- | --- | --- | --- | --- | --- | --- | --- | --- | --- | --- | --- |
| C[C@H](CCC(=O)NCCS(=O)(=O)O)[C@H]1CC[C@H]2[C@@H]3[C@H](O)C[C@@H]4C[C@H](O)CC[C@]4(C)[C@H]3C[C@H](O)[C@]12C [TAUROCHOLIC ACID] | 4 | – | – | – | – | – | – | – | – | – | – | – | – | – | – | – | – | – | – | – | half-life [1]: 6 h |
| C[C@H](CCC(=O)O)[C@H]1CC[C@H]2[C@@H]3[C@@H](O)C[C@@H]4C[C@H](O)CC[C@]4(C)[C@H]3CC[C@]12C [URSODIOL] | – | 217 | 4.32 | 26 | 24 | 115 | 6.96 | 55 | 8 (≈ 3.14 µg/mL) | 0.00018 µM/min/g | 0.0008 µM/min/g | 1 | 8.4 | – | – | – | – | – | – | – | Smax (Rattus norvegicus [3]): 1.56 µM/min/kg; half-life [4]: 2 h; logP [11]: 5.69; Rs (Rattus norvegicus [12]): 2.82 mL/h/kg; Smax (Rattus norvegicus [17]): 0.0042 µM/min/g; Rs (Rattus norvegicus [19]): 0.00012 µM/min/g; Smax (Rattus norvegicus [20]): 0.00026 µM/min/g; Smax (Rattus norvegicus [21]): 1.72 µM/min/kg |
| CO[C@H]1C[C@H](C(=O)O)N(C(=O)CCC(C)C2CC[C@H]3[C@@H]4[C@@H](O)CC5C[C@H](O)CC[C@]5(C)[C@H]4CC[C@]23C)C1 (some centres not stated) | > 72 | 30 | 5.04 | – | 12 | 14 | 5.4 | 28 | 30 (≈ 15.6 µg/mL) | 0.71 µM/min/kg | 0.8 µM/min/kg | 0.7 | 6.5 | > 72 | 11.1 | 2.64 | 3.5 | 0.12 | 29 | 3.86 | Smax (Rattus norvegicus [28]): 4.67 µM/min/kg; Smax (Rattus norvegicus [29]): 0.28 µM/min/kg; Smax (Rattus norvegicus [30]): 6.96 µM/min/kg |
| C[C@H](CCC(=O)O)[C@H]1CC[C@H]2[C@@H]3C[C@H](O)[C@@H]4C[C@H](O)CC[C@]4(C)[C@H]3CC[C@]12C [HYODEOXYCHOLIC_ACID] | – | – | – | 14 | – | – | – | – | – | – | – | 0.89 | – | – | – | – | – | – | – | 4.27 | solubility [32]: 15 µM (≈ 5.89 µg/mL); CMpH [33]: 8.1; pKa [34]: 5 |
| CC(CCC(=O)N1CCC[C@H]1C(=O)O)C1CC[C@H]2[C@@H]3[C@@H](O)CC4C[C@H](O)CC[C@]4(C)[C@H]3CC[C@]12C (some centres not stated) | > 72 | 30 | 5.82 | – | 28 | 71 | 3.9 | 52 | 59 (≈ 28.9 µg/mL) | 0.38 µM/min/kg | 1.6 µM/min/kg | 0.92 | 6 | > 72 | 7.9 | 3.06 | 3.9 | 0.09 | 7 | 4.41 | Smax (Rattus norvegicus [28]): 2.07 µM/min/kg; Smax (Rattus norvegicus [29]): 0.2 µM/min/kg; Smax (Rattus norvegicus [30]): 3.64 µM/min/kg |
